Experimental data reported in ChEMBL document CHEMBL3621200, “Toward the discovery of dual HCMV-VZV inhibitors: Synthesis, structure activity relationship analysis, and cytotoxicity studies of long chained 2-uracil-3-yl-N-(4-phenoxyphenyl)acetamides” (Bioorg Med Chem, 2015).
The source made the active and inactive calls. No cut-off for these calls is given here.

Key:
[1] = test system: Feline coronavirus; assay: Antiviral activity against Feline coronavirus; type: functional, organism-based
[2] = test system: Human alphaherpesvirus 1; assay: Antiviral activity against HSV1 KOS; type: functional, organism-based
In short: (§1)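 Confluent cell monolayers in 96-well plates were inoculated with 100 CCID50 of virus together with varying compound concentrations. Cytopathicity was scored once it reached completion in untreated infected controls.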

[3] = test system: Influenza B virus; assay: Antiviral activity against Influenza B virus; type: functional, organism-based
In short: (§2)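 Confluent cell monolayers (HEL, Vero, HeLa or MDCK) in 96-well plates were infected with 100 CCID50 of virus in the presence of varying compound concentrations. Cytopathicity was scored once it reached completion in untreated infected controls.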

[4] = test system: Coxsackievirus B4; assay: Antiviral activity against Human coxsackievirus B4; type: functional, organism-based
[5] = test system: Mammalian orthoreovirus 1; assay: Antiviral activity against Reovirus 1; type: functional
[6] = test system: Sindbis virus; assay: Antiviral activity against Sindbis virus; type: functional, organism-based
[7] = test system: Human immunodeficiency virus 2; assay: Antiviral activity against HIV2 ROD infected in human CEM cells assessed as reduction in virus- induced cytopathicity incubated for 4 to 5 days by microscopy based virus syncytium formation assay; type: functional, organism-based; conditions: ISOLATE ROD, CCRF-CEM
In short: (§3)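 CEM cells at ~3 × 10^5 cells/mL, infected with 100 CCID50 of HIV per mL in the presence of compound dilutions. Incubated 4–5 days at 37 °C in humidified CO2. Syncytium (giant cell) formation scored by microscopy.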

[8] = test system: Human herpesvirus 2 strain G; assay: Antiviral activity against HSV2 G Lyons; type: functional, organism-based
[9] = test system: Vaccinia virus; assay: Antiviral activity against Vaccinia virus Lederle; type: functional, organism-based; conditions: Orthopoxvirus vaccinia; in short: as §2
[10] = test system: Human alphaherpesvirus 2; assay: Antiviral activity against HSV2 Lyons; type: functional, organism-based; in short: as §1
[11] = test system: HEL; assay: Cytotoxicity against human cytomegalovirus infected HEL cells assessed as cell growth inhibition incubated for 3 days by coulter counter method; type: cell-based; conditions: 72 h
In short: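 HEL cells were seeded at 5 × 10^3 cells/well and left to adhere and proliferate for 24 h, then compound-containing medium was added. After 3 days at 37 °C, cells were counted with a Coulter counter.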

[12] = Cytotoxicity against human cytomegalovirus infected HEL cells assessed as alteration of cell morphology incubated for 3 days by microscopy; type: cell-based; conditions: HEL cells infected with human cytomegalovirus
In short: (§4)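 Cytotoxicity was given as the minimum cytotoxic concentration (MCC): the compound concentration causing a microscopically detectable change in HEL cell morphology.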

[13] = test system: Human immunodeficiency virus 1; assay: Antiviral activity against HIV1 3B infected in human CEM cells assessed as reduction in virus- induced cytopathicity incubated for 4 to 5 days by microscopy based virus syncytium formation assay; type: functional, organism-based; conditions: CCRF-CEM; in short: as §3
[14] = test system: Human respirovirus 3; assay: Antiviral activity against Parainfluenza 3 virus; type: functional, organism-based
[15] = test system: Influenza A virus; assay: Antiviral activity against Influenza A virus H1N1; type: functional, organism-based; in short: as §2
[16] = test system: HEL; assay: Cytotoxicity against Varicella zoster virus infected HEL cells assessed as cell growth inhibition incubated for 3 days by coulter counter method; conditions: human, 72 h
[17] = test system: Vesicular stomatitis virus; assay: Antiviral activity against Vesicular stomatitis virus; type: functional, organism-based; in short: as §2
[18] = test system: Influenza A virus H3N2; assay: Antiviral activity against Influenza A virus H3N2; type: functional, organism-based; in short: as §2
[19] = test system: Punta Toro virus; assay: Antiviral activity against Punta Toro virus; type: functional, organism-based
[20] = test system: Human betaherpesvirus 5; assay: Antiviral activity against human cytomegalovirus Davis infected in HEL cells assessed as reduction in viral plaque formation; type: functional, organism-based; conditions: Human betaherpesvirus 5, Davis
In short: (§5)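 Confluent HEL fibroblasts were infected with 100 PFU of HCMV in the presence of varying compound concentrations. Plaques were counted once plaque formation was complete in untreated infected controls.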

[21] = Cytotoxicity against Varicella zoster virus infected HEL cells assessed as alteration of cell morphology incubated for 3 days by microscopy; type: cell-based; conditions: human, HEL cells infected with Varicella zoster virus; in short: as §4
[22] = test system: Human betaherpesvirus 5; assay: Antiviral activity against human cytomegalovirus AD169 infected in HEL cells assessed as reduction in viral plaque formation; type: functional, organism-based; conditions: Human betaherpesvirus 5, AD169, HEL; in short: as §5
[23] = Selectivity index, ratio of CC50 for human cytomegalovirus AD169 infected HEL cells to EC50 for human cytomegalovirus AD169; type: toxicity, cell-based; conditions: HEL cells infected with human cytomegalovirus AD169, read-out: Ratio CC50/EC50
[24] = Selectivity index, ratio of CC50 for human cytomegalovirus Davis infected HEL cells to EC50 for human cytomegalovirus Davis; type: toxicity, cell-based; conditions: HEL cells infected with human cytomegalovirus Davis, read-out: Ratio CC50/EC50

| Structure (SMILES) | inhibition [1] | inhibition [2] | inhibition [3] | inhibition [4] | inhibition [5] | inhibition [6] | inhibition [7] | inhibition [8] | inhibition [9] | inhibition [10] | CC50 [11] | MCC at 72 h [12] | inhibition [13] | inhibition [14] | inhibition [15] | inhibition [17] | inhibition [18] | inhibition [19] | EC50 [20] | MCC at 72 h [21] | other results |
| --- | --- | --- | --- | --- | --- | --- | --- | --- | --- | --- | --- | --- | --- | --- | --- | --- | --- | --- | --- | --- | --- |
| O=C(Cn1c(=O)ccn(CCCOc2ccc(Br)cc2)c1=O)Nc1ccc(Oc2ccccc2)cc1 | inactive | inactive | inactive | inactive | inactive | inactive | inactive | inactive | inactive | inactive | 15.2 µM | ≥ 100 µM | inactive | inactive | inactive | inactive | inactive | inactive | 3900 nM | ≥ 100 µM | CC50 [16]: 15.2 µM |
| O=C(Cn1c(=O)ccn(CCCCCCOc2ccc(Br)cc2)c1=O)Nc1ccc(Oc2ccccc2)cc1 | inactive | inactive | inactive | inactive | inactive | inactive | inactive | inactive | inactive | inactive | 11.7 µM | 4 µM | inactive | inactive | inactive | inactive | inactive | inactive | 200 nM | 4 µM | EC50 [22]: 290 nM; CC50 [16]: 11.7 µM |
| O=C(Cn1c(=O)ccn(CCCCCOc2ccc(Br)cc2)c1=O)Nc1ccc(Oc2ccccc2)cc1 | inactive | inactive | inactive | inactive | inactive | inactive | inactive | inactive | inactive | inactive | 8.7 µM | 20 µM | inactive | inactive | inactive | inactive | inactive | inactive | 970 nM | > 100 µM | selectivity ratio [23]: 9; selectivity ratio [24]: 9; CC50 [16]: 8.7 µM |
| CN(C(=O)Cn1c(=O)ccn(CCCCCOc2ccc(Br)cc2)c1=O)c1ccc(Oc2ccccc2)cc1 | inactive | inactive | inactive | inactive | inactive | inactive | inactive | inactive | inactive | inactive | 6.1 µM | ≥ 4 µM | inactive | inactive | inactive | inactive | inactive | inactive | 1290 nM | ≥ 100 µM | EC50 [22]: 980 nM; CC50 [16]: 6 µM |
| O=C(Cn1c(=O)ccn(CCCCCOc2ccc(Br)cc2)c1=O)Nc1ccc(Cc2ccccc2)cc1 | inactive | inactive | inactive | inactive | inactive | inactive | inactive | inactive | inactive | inactive | 8.7 µM | 4 µM | inactive | inactive | inactive | inactive | inactive | inactive | 570 nM | ≥ 4 µM | EC50 [22]: 440 nM |
| O=C(Cn1c(=O)ccn(CCCCCOc2ccc(-c3ccccc3)cc2)c1=O)Nc1ccc(Oc2ccccc2)cc1 | inactive | inactive | inactive | inactive | inactive | inactive | inactive | inactive | inactive | inactive | 2.8 µM | 20 µM | inactive | inactive | inactive | inactive | inactive | inactive | 1040 nM | 100 µM | EC50 [22]: 510 nM |
| O=C(Cn1c(=O)ccn(CCCCOCc2ccc(Br)cc2)c1=O)Nc1ccc(Oc2ccccc2)cc1 | inactive | inactive | inactive | inactive | inactive | inactive | inactive | inactive | inactive | inactive | 4.8 µM | ≥ 4 µM | inactive | inactive | inactive | inactive | inactive | inactive | ≥ 1200 nM | > 100 µM | EC50 [22]: 1800 nM |
| O=C(Cn1c(=O)ccn(CCCCCCCCOc2ccc(Br)cc2)c1=O)Nc1ccc(Oc2ccccc2)cc1 | inactive | inactive | inactive | inactive | inactive | inactive | inactive | inactive | inactive | inactive |  | ≥ 0.16 µM | inactive | inactive | inactive | inactive | inactive | inactive | < 32 nM | 0.8 µM | EC50 [22]: < 32 nM; CC50 [16]: 11.7 µM |
| O=C(Cn1c(=O)ccn(CCCCOc2ccc(Br)cc2)c1=O)Nc1ccc(Oc2ccccc2)cc1 | inactive | inactive | inactive | inactive | inactive | inactive | inactive | inactive | inactive | inactive | 7.7 µM | ≥ 20 µM | inactive | inactive | inactive | inactive | inactive | inactive | 1640 nM | > 100 µM | EC50 [22]: 1790 nM; CC50 [16]: 7.7 µM |
| O=c1[nH]c(=O)n([C@H]2C[C@H](O)[C@@H](CO)O2)cc1/C=C/Br [BRIVUDINE] |  |  |  |  |  |  |  |  |  |  |  |  |  |  |  |  |  |  |  | > 300 µM | CC50 [16]: ≥ 79.3 µM |
